These results are taken from ChEMBL document CHEMBL2346555, “Efficacious cyclic N-acyl O-amino phenol duocarmycin prodrugs” (J Med Chem, 2013).

Series [1] concerns L1210. The experiment in a line: Cytotoxicity against mouse L1210 cells assessed as growth inhibition after 72 hrs by phosphatase assay. The format is functional, cell-based. The procedure, abridged: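 L1210 mouse leukemia cells were seeded at 30,000 cells/mL in DMEM with 10% FBS and grown 24 h at 37 °C, 5% CO2. DMSO dilutions were then added at six concentrations between 0–100 or 0–1000 nM, in duplicate, for 72 h. Read-out: phosphatase substrate in 0.1 M NaOAc pH 5.5 with 0.1% Triton X-100, 5 min at 37 °C, stopped with NaOH, A405. IC50 is the average of ≥4 determinations.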

For series [2], the system named is Neurospora discreta. The experiment in a line: Induction of Neurospora discreta w794 [5-32P]-DNA alkylation assessed as thermal-induced strand cleavage at 1 x 10^-3M incubated for 48 hrs at 23 degC followed by thermolysis at 100 degC for 30 mins measured after 12 to 48 hrs by PAGE/autoradiographic analysis in presence of L-glutathione.
Series [3] in a line: Hypoxic cytotoxicity ratio of IC50 for human PC3MM2 cell under aerobic condition to IC50 for human PC3MM2 cells under hypoxic condition. The format is functional.
Series [4] in a line: Cytotoxicity against human PC3MM2 cells assessed as growth inhibition under hypoxic condition after 72 hrs by SRB assay. Conditions: PC3MM2, 72 h. In kind it is functional, cell-based. The method in brief: (§1)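 Before the assay, A549 and PC3/MM2 cells were adapted for one week under hypoxia (37 °C, 5% CO2, 0.5% O2), subcultured twice; viability was checked by trypan blue. Cells were plated, held 24 h aerobic (37 °C, 5% CO2) or hypoxic, then exposed 72 h to 10 concentrations. SRB read-out per NCI DTP. Growth = [(Ti − Tz)/(C − Tz)] × 100%. IC50 by sigmoidal nonlinear regression, n = 3 independent experiments.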

Series [5] in a line: Cytotoxicity against human PC3MM2 cells assessed as growth inhibition under aerobic condition after 72 hrs by SRB assay. The format is functional, cell-based. Conditions: PC3MM2, 72 h. The method in brief:
as §1
For orientation: Sulforhodamine B stains cellular protein and so reports cell mass.

Series [6] has as its system A549. In words: Cytotoxicity against human A549 cells assessed as growth inhibition under hypoxic condition after 72 hrs by SRB assay. The format is functional, cell-based. As to conditions: A549, 72 h. The procedure, abridged: as §1
The subject of series [7] is A549. The experiment in a line: Hypoxic cytotoxicity ratio of IC50 for human A549 cell under aerobic condition to IC50 for human A549 cells under hypoxic condition. The format is functional.
The subject of series [8] is A549. In words: Cytotoxicity against human A549 cells assessed as growth inhibition under aerobic condition after 72 hrs by SRB assay. In kind it is functional, cell-based. Conditions: A549, 72 h. The method in brief: as §1
For series [9], the system named is Neurospora discreta. In words: Induction of Neurospora discreta w794 [5-32P]-DNA alkylation assessed as thermal-induced strand cleavage at 1 x 10^-3 M incubated for 2 hrs at 23 degC followed by thermolysis at 100 degC for 30 mins measured after 12 to 48 hrs by PAGE/autoradiographic analysis in presence of L-glutathione. As to conditions: in the assay text read “1 x 10^-5 M” for “1 x 10^-3 M”. The procedure, abridged:
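Agent first held with 1 M L-glutathione at 37 °C for 12 or 48 h to cause reductive activation. It was then incubated with 5′-32P-labelled w794 DNA at 23 °C for 2 h, and unbound agent was removed by EtOH precipitation. Thermolysis followed at 100 °C for 30 min, then 8% denaturing PAGE and autoradiography against Sanger sequencing lanes.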

Series [10] concerns Neurospora discreta. The experiment in a line: Induction of Neurospora discreta w794 [5-32P]-DNA alkylation assessed as thermal-induced strand cleavage at 1 x 10^-3 M incubated for 2 hrs at 23 degC followed by thermolysis at 100 degC for 30 mins measured after 12 to 24 hrs by PAGE/autoradiographic analysis in absence of L-glutathione. The procedure, abridged: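 Agent incubated with 5′-32P-labelled w794 DNA at 23 °C for 2 h; unbound agent removed by EtOH precipitation. Thermolysis at 100 °C for 30 min induced strand cleavage at alkylation sites. Read-out by 8% denaturing PAGE and autoradiography, alongside Sanger G, C, A and T sequencing lanes and untreated control DNA. No glutathione present.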

Series [11] concerns Neurospora discreta. In words: Induction of Neurospora discreta w794 [5-32P]-DNA alkylation assessed as thermal-induced strand cleavage at 1 x 10^-5 M to 1 X 10^-4 M incubated for 48 hrs at 23 degC followed by thermolysis at 100 degC measured after 30 mins by PAGE/autoradiographic analysis.
The subject of series [12] is Mus musculus. In words: Toxicity in B6D2F1 mouse allografted with mouse L1210 cells assessed as mortality at 100 to 250 ug/kg, ip tid administered on day 1 to 9 measured after 366 days. In kind it is organism-based. As to conditions: in vivo, 8784 h. The method in brief:
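Syngeneic L1210 cells (1 × 10^6) were given i.p. to B6D2F1 mice on day 0; 10 per group. Compound in 100% DMSO was injected i.p. on days 1, 5 and 9. Animals were monitored daily and weighed twice weekly, with the study extended to 366 days. Deaths from drug toxicity were recorded.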

Series [13] has as its system L1210. In words: Antitumor activity against mouse L1210 cells allografted in B6D2F1 mouse assessed as mean survival period at 500 ug/kg, ip tid administered on day 1 to 9 measured after 366 days relative to vehicle-treated control. The format is functional. The method in brief: (§2)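 L1210 cells (1 × 10^6) injected i.p. into B6D2F1 mice on day 0; 10 mice per group, randomized to vehicle or treatment. Dosing in 100% DMSO i.p. on days 1, 5 and 9 at 60–2500 μg/kg/inj. Animals were monitored daily and weighed twice weekly, with follow-up extended to 366 days. T/C = total survival days of the treated group ÷ total survival days of the control group × 100.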

Series [14] deals with L1210. In words: Antitumor activity against mouse L1210 cells allografted in B6D2F1 mouse assessed as mean survival period at 250 ug/kg, ip tid administered on day 1 to 9 measured after 366 days relative to vehicle-treated control. In kind it is functional. The procedure, abridged:
as §2

The subject of series [15] is L1210. The experiment in a line: Antitumor activity against mouse L1210 cells allografted in B6D2F1 mouse assessed as mean survival period at 100 ug/kg, ip tid administered on day 1 to 9 measured after 366 days relative to vehicle-treated control. In kind it is functional. The procedure, abridged:
as §2

The subject of series [16] is L1210. In words: Antitumor activity against mouse L1210 cells allografted in B6D2F1 mouse assessed as mean survival period at 60 ug/kg, ip tid administered on day 1 to 9 measured after 366 days relative to vehicle-treated control. In kind it is functional. The procedure, abridged:
as §2

Series [17] has as its system Neurospora discreta. In words: Induction of Neurospora discreta w794 [5-32P]-DNA alkylation assessed as thermal-induced strand cleavage at 1 x 10^-5 M incubated for 2 hrs at 23 degC followed by thermolysis at 100 degC for 30 mins measured after 12 to 24 hrs by PAGE/autoradiographic analysis in presence of L-glutathione.
The test system of series [18] is Neurospora discreta. The experiment in a line: Induction of Neurospora discreta w794 [5-32P]-DNA alkylation assessed as thermal-induced strand cleavage at 1 x 10^-5 M incubated for 2 hrs at 23 degC followed by thermolysis at 100 degC measured after 30 mins by PAGE/autoradiographic analysis in absence of L-glutathione. The procedure, abridged: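 Labeled DNA was incubated with agent for 2 h at 23 °C. Unbound agent was removed by EtOH precipitation, then thermolysis for 30 min at 100 °C, 8% denaturing PAGE and autoradiography, with Sanger G, C, A, T lanes as markers. In the glutathione arm, agent at 1 × 10−5 M was first held at 37 °C with 1 M L-glutathione for 12 or 48 h.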

The nature of series [19]: Fraction unbound in mouse plasma. In kind it is ADME, cell-free.
Series [20] can be described thus: Half life in mouse plasma.

Calls of active or inactive are those of the source.

Usually IC50 stands for the concentration that gives 50% inhibition. On to `CN1Oc2cc3c(c4cccc(c24)C1=O)[C@@H](CCl)CN3C(=O)c1cc2cc(NC(=O)c3cc4ccccc4[nH]3)ccc2[nH]1`, for which, in series [1] (Mus musculus, L1210, 72 h), the IC50 was found to be 740 nM.

On to `CNC(=O)c1cccc2c3c(cc(O)c12)N(C(=O)c1cc2cc(NC(=O)c4cc5ccccc5[nH]4)ccc2[nH]1)CC3CCl` (racemic), for which, in [2], the result was Active. Further, in series [1] (Mus musculus, L1210, 72 h), the half-inhibitory concentration (IC50) was found to be 0.073 nM.

As for `O=C1Nc2cccc3c4c(cc(c23)O1)N(C(=O)c1cc2cc(NC(=O)c3cc5ccccc5[nH]3)ccc2[nH]1)C[C@H]4CCl`, the “Ratio IC50” value in series [3] is 1.9; in [7] it was 1. Besides, the IC50 in series [4] is 170 nM; in series [5] it was 320 nM; in series [6] it was 90 nM; in series [8], 90 nM.

Take `COC(=O)c1cc2c([nH]1)C(=O)C=C1N(C(=O)c3cc4cc(OC)c(OC)c(OC)c4[nH]3)CC3CC123` (centres undefined) [DUOCARMYCIN SA]: the 50% inhibitory concentration (IC50) in series [1] (Mus musculus, L1210, 72 h) worked out at 0.1 nM.

Consider `CC(C)(C)OC(=O)N1C[C@H](CCl)c2c1cc1c3c(cccc23)C(=O)NO1`, for which the IC50 in series [1] (Mus musculus, L1210, 72 h) is over 1000 nM.

As to `COc1c(O)c2c(c3cc(C(=O)N4CCc5c4c(O)c(OC)c4[nH]c(C(=O)N6CC7CC78C6=CC(=O)c6[nH]cc(C)c68)cc54)[nH]c13)CCN2C(N)=O` (centres undefined) [CC-1065], the IC50 in series [1] (Mus musculus, L1210, 72 h) came out at 0.02 nM.

Turning to `CC(C)(C)OC(=O)NOc1cc2c(c3ccccc13)[C@H](CCl)CN2C(=O)c1cc2cc(NC(=O)c3cc4ccccc4[nH]3)ccc2[nH]1`, in [9], the outcome was Active. For the same compound, the result in series [10] was inactive.

As for `O=C(Nc1ccc2[nH]c(C(=O)N3C[C@@H](CCl)c4c3cc(O)c3ccccc43)cc2c1)c1cc2ccccc2[nH]1` [SECO-CBI-INDOLE], the outcome in [11] was Active. The Activity entry in series [12] is listed as “Toxic”. Further, the T/C in series [13] is 17; in series [14], 21; in series [15] it was 36; in series [16], over 284.

Turning to `O=C(Nc1ccc2[nH]c(C(=O)N3CC(CCl)c4c3cc(O)c3ccccc43)cc2c1)c1cc2ccccc2[nH]1` (centres undefined), the IC50 in series [1] (Mus musculus, L1210, 72 h) was determined as 0.9 nM.

Take `CN1Oc2cc3c(c4cccc(c24)C1=O)[C@@H](CCl)CN3C(=O)OC(C)(C)C`: the IC50 in [1] (Mus musculus, L1210, 72 h) was over 1000 nM.

For the compound `CC(C)(C)OC(=O)N1C[C@H]2C[C@@]23C1=CC(=O)c1ccccc13`, the IC50 in [1] (l1210) is 900 nM.

By fraction unbound is commonly meant free concentration divided by total concentration. A low value points to little free substance. The half-life is the time needed for the level to fall by half in the phase considered. A lower half-life goes with fast loss. For the compound `O=C(Nc1ccc2[nH]c(C(=O)N3C[C@@H](CCl)c4c3cc3c5c(cccc45)C(=O)NO3)cc2c1)c1cc2ccccc2[nH]1`, the result in [17] was Active. Besides, the result in series [18] was inactive. This compound had a fraction unbound in series [19] of under 0.05. Also, the half-life in series [20] was over 48 h. Moreover, in [1] (Mus musculus, L1210, 72 h), the IC50 came out at 0.3 nM.

For the compound `O=C(Nc1ccc2[nH]c(C(=O)N3C[C@H](CCl)c4c3cc3c5c(cccc45)C(=O)NO3)cc2c1)c1cc2ccccc2[nH]1`, the IC50 in [1] (Mus musculus, L1210, 72 h) is 65 nM.
